Measured values: ChEMBL document CHEMBL1177731, “Complementarity between a docking and a high-throughput screen in discovering new cruzain inhibitors” (J Med Chem, 2010)
Active and inactive are the calls of the source. No cut-off for these calls is given here.

What was measured:
[1] = target: T1, Cruzipain (Trypanosoma cruzi, UniProt P25779); assay: Inhibition of Trypanosoma cruzi cruzain assessed as Z-Phe-Arg-aminomethylcoumarin cleavage by competitive binding assay
In short: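 Cruzain (0.4 nM) in 0.1 M sodium acetate pH 5.5, 5 mM DTT, 0.01% Triton X-100. Each compound tested at four or more concentrations against seven Z-FR-AMC levels (0.31-20 μM, 2-fold steps). Activity from initial rates over 5 min. Ki derived from Lineweaver-Burk and Dixon plots.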

[2] = target: T1, Cruzipain; assay: Inhibition of Trypanosoma cruzi cruzain assessed as Z-Phe-Arg-aminomethylcoumarin cleavage
[3] = Inhibition of beta lactamase
In short: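 AmpC β-lactamase (1 nM final) with CENTA substrate (100 μM final; Km 48 μM) in 50 mM potassium phosphate, pH 7.0. Cleavage was read as absorbance at 405 nm over 3 min, and activity was taken from initial rates. Each compound was run twice: without Triton X-100 after a 5 min enzyme preincubation before substrate, and with 0.01% Triton X-100 with no preincubation. Inhibition was then compared between the two conditions.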

T1 sequence (P25779 whole entry): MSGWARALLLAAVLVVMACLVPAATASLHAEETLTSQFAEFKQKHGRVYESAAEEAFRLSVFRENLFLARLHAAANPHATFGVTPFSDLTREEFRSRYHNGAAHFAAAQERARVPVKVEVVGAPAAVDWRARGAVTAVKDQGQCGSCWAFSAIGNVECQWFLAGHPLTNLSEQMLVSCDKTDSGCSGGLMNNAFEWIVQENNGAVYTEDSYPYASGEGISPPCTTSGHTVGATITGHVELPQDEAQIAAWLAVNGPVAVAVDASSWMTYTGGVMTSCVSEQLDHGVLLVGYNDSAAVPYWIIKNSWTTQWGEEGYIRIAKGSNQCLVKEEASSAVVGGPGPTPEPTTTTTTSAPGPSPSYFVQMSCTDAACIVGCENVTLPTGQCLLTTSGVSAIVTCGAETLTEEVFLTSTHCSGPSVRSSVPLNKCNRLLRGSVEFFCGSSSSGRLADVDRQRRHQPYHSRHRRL

| Structure (SMILES) | Ki [1] [nM] | IC50 [2] [nM] | inhibition [3] |
| --- | --- | --- | --- |
| COc1ccc(NC(=O)COC(=O)C(CC(C)C)N2C(=O)C3CC=CCC3C2=O)cc1Cl (stereo unspecified) | 800 |  |  |
| O=C(CNC(=O)c1ccccc1)OC(C(=O)Nc1cc(C(F)(F)F)ccc1Cl)c1ccccc1 (stereo unspecified) | 65 | 300 | inactive |
| Clc1ccc2[nH]c3c(NCCCN4CCOCC4)ncnc3c2c1 | 2000 |  |  |
| Cc1cc(NC(=O)COC(=O)C(Cc2c[nH]c3ccccc23)NC(=O)c2ccc(F)cc2)no1 (stereo unspecified) |  | 3000 | inactive |
| O=C(CNC(=O)c1ccc(Cl)cc1)OCC(=O)c1ccc2c(c1)OCCO2 |  | 500 | inactive |
| CC(NC(=O)c1ccccc1Cl)C(=O)OC(C(=O)Nc1cc(C(F)(F)F)ccc1Cl)c1ccccc1 (stereo unspecified) |  | 11000 | inactive |
| Cc1cc(NC(=O)COC(=O)C(Cc2ccccc2)NC(=O)c2ccco2)no1 (stereo unspecified) |  | 38000 | inactive |
| COCCn1c(C)cc(C(=O)COC(=O)CNC(=O)c2ccccc2)c1C |  | 18000 | inactive |
| CC(C)C(NC(=O)c1ccco1)C(=O)NCC(c1ccco1)N1CCCCC1 (stereo unspecified) | 6000 | 7000 | inactive |
| COc1ccc(Cl)cc1NC(=O)COC(=O)C(CC(C)C)N1C(=O)C2CC=CCC2C1=O (stereo unspecified) |  | 1000 | inactive |
| O=C(CNC(=O)c1ccc(Cl)cc1)OC(C(=O)Nc1ccc(Cl)cc1C(F)(F)F)c1ccccc1 (stereo unspecified) |  | 700 | inactive |
| Cc1cc(C(=O)NCC(=O)OC(C(=O)Nc2cc(C(F)(F)F)ccc2Cl)c2ccccc2)ccc1[N+](=O)[O-] (stereo unspecified) |  | 400 | inactive |
| Cc1ccccc1OCC(=O)NCC(=O)OCC(=O)c1ccc2ccccc2c1 |  | 700 | inactive |
